Measured values collected from several papers.
Each line is one published result; the experiments were not run side by side.
Cell line: A-375
Read-out: cell growth or viability

| SMILES | test | setting | IC50 [µM] |
| --- | --- | --- | --- |
| CN1CCC(NC2CCc3[nH]c4c(C(N)=O)ccc(-c5ccccc5Cl)c4c3C2)CC1 (stereo not drawn) | – | 96 h | 0.0268 |
| COc1cc(C(=O)c2nc(-c3cccc4[nH]ccc34)c[nH]2)cc2c1OC=CO2 | MTS | 72 h | 0.0115 |
| CN1CCc2c(c3ccccc3n2Cc2ccc(C(=O)NO)cc2)C1 | CCK-8 | 48 h | 14.8 |
| CC(=O)O[C@H]1C(=O)[C@@]2(C)[C@H]([C@H](OC(=O)c3ccccc3)[C@]3(O)C[C@H](OC(=O)[C@H](O)[C@@H](NC(=O)c4ccccc4)c4ccccc4)C(C)=C1C3(C)C)[C@]1(OC(C)=O)CO[C@@H]1C[C@@H]2O | MTS | 72 h | 0.003 |
| CNc1cccc(Nc2nc(-c3ccncc3)nc3c2CNCC3)c1 | MTT | – | 35.2 |
| C[C@H]1COCCN1c1nc(N2CCOC[C@@H]2C)c2ccc(-c3cccc(C(=O)NCCOCCOCCOCCONC(=O)c4ccc(F)c(F)c4Nc4ccc(I)cc4F)c3)nc2n1 | WST-1 | 72 h | 11.6 |
| COc1cc(C(=O)c2nc(-c3cccc4[nH]cnc34)c[nH]2)cc(OC)c1OC | MTS | 72 h | 0.0197 |
| COc1cccc2c1C(=O)c1c(O)c3c(c(O)c1C2=O)C[C@@](O)(C(=O)CO)C[C@@H]3O[C@H]1C[C@H](N)[C@H](O)[C@H](C)O1 | – | 96 h | 0.0329 |
| COc1cccc(Nc2nc(-c3ccncc3)nc3c2CNCC3)c1 | MTT | – | 37.2 |
| CC(C)(C)c1cnc(CSc2cnc(NC(=O)C3CCN(C(=O)CCCCCCCN4Cc5cc6c(cc5C4)C(=O)N(C4CCC(=O)NC4=O)C6=O)CC3)s2)o1 (stereo not drawn) | MTT | – | 0.0833 |
| COc1ccc(-c2ccc3c(N4CCOC[C@@H]4C)nc(N4CCOC[C@@H]4C)nc3n2)cc1COC(=O)CCOCCOCCOCCONC(=O)c1ccc(F)c(F)c1Nc1ccc(I)cc1F | WST-1 | 72 h | 0.204 |
| Fc1ccccc1Nc1nc(-c2ccncc2)nc2c1CNCC2 | MTT | – | > 100 |
